Measurements as given in ChEMBL document CHEMBL4002615, “Investigation of piperazine benzamides as human β3 adrenergic receptor agonists for the treatment of overactive bladder” (Bioorg Med Chem Lett, 2017).
Values belong to the compound of their own block, whether it stands above or below them.

Columns and labels:
[1] = target: Beta-1 adrenergic receptor (Homo sapiens, UniProt P08588); test: Activity at human beta1 adrenergic receptor
[2] = target: T1, Beta-3 adrenergic receptor (Homo sapiens, UniProt P13945); test: Agonist activity at human beta3 adrenergic receptor relative to R-(-)-isoproterenol
Target sequence in this assay (P13945 whole entry, looked up): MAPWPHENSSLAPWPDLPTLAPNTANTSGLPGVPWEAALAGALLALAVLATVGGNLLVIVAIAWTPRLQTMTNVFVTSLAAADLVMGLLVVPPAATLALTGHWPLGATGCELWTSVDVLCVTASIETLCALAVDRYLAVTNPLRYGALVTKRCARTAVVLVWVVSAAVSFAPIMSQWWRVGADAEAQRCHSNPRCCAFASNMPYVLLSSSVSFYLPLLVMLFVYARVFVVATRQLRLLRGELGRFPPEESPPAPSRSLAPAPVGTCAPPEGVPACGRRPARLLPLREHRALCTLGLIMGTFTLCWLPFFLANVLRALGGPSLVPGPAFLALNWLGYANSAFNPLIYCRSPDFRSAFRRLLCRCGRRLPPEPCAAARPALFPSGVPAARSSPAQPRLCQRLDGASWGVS

[3] = target: Sodium-dependent noradrenaline transporter (Homo sapiens, UniProt P23975); test: Inhibition of NET (unknown origin) expressed in HEK293 cells assessed as reduction in norepinephrine reuptake; type: cell-based
[4] = target: Sodium-dependent serotonin transporter (Homo sapiens, UniProt P31645); test: Inhibition of SERT (unknown origin)
[5] = target: Voltage-gated inwardly rectifying potassium channel KCNH2 (Homo sapiens, UniProt Q12809); test: Inhibition of human ERG
[6] = Half life in rat at 0.5 mg/kg, iv administered as cassette dose or 2 mg/kg, po; type: ADME, organism-based; conditions: in vivo
[7] = target: T1, Beta-3 adrenergic receptor; test: Agonist activity at human beta3 adrenergic receptor
Procedure, shortened: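 Human β3 receptor agonist EC50 given as the mean of at least two experiments.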
Target sequence in this assay (P13945 whole entry): as the sequence (P13945 whole entry, looked up) above

[8] = Volume of distribution in rat at 0.5 mg/kg, iv administered as cassette dose or 2 mg/kg, po; type: ADME, organism-based; conditions: in vivo
[9] = target: Beta-2 adrenergic receptor (Homo sapiens, UniProt P07550); test: Activity at human beta2 adrenergic receptor
[10] = Plasma clearance in rat at 0.5 mg/kg, iv administered as cassette dose or 2 mg/kg, po; type: ADME, organism-based
[11] = target: Sodium channel protein type 5 subunit alpha (Homo sapiens, UniProt Q14524); test: Inhibition of human Nav1.5 by electrophysiology method
[12] = Half life in rat at 1 mg/kg, iv or 2 mg/kg, po; type: ADME, organism-based; conditions: in vivo
[13] = Oral bioavailability in rat 2 mg/kg; type: ADME, organism-based; conditions: in vivo
[14] = Plasma clearance in rat at 1 mg/kg, iv or 2 mg/kg, po; type: ADME, organism-based
[15] = Volume of distribution in rat at 1 mg/kg, iv or 2 mg/kg, po; type: ADME, organism-based; conditions: in vivo
Rattus norvegicus [16] = test: Total dose normalized AUC in rat 2 mg/kg, po; type: ADME, organism-based; conditions: in vivo
Canis familiaris [17] = test: Total dose normalized AUC in dog at 2 mg/kg, po; type: ADME, organism-based, Canis lupus familiaris; conditions: in vivo
[18] = Half life in dog at 0.5 mg/kg, iv or 2 mg/kg, po; type: ADME, organism-based, Canis lupus familiaris; conditions: in vivo
Canis familiaris [19] = test: Unbound dose normalized AUC in dog at 2 mg/kg, po; type: ADME, organism-based, Canis lupus familiaris; conditions: in vivo
[20] = Oral bioavailability in dog at 2 mg/kg; type: ADME, organism-based, Canis lupus familiaris; conditions: in vivo
Rattus norvegicus [21] = test: Unbound clearance in rat at 1 mg/kg, iv or 2 mg/kg, po; type: ADME, organism-based; conditions: in vivo
[22] = Plasma clearance in dog at 0.5 mg/kg, iv or 2 mg/kg, po; type: ADME, organism-based, Canis lupus familiaris
[23] = Volume of distribution in dog at 0.5 mg/kg, iv or 2 mg/kg, po; type: ADME, organism-based, Canis lupus familiaris; conditions: in vivo
[24] = Unbound fraction in rat at 1 mg/kg, iv or 2 mg/kg, po; type: ADME, organism-based; conditions: in vivo
[25] = Unbound fraction in dog at 0.5 mg/kg, iv or 2 mg/kg, po; type: ADME, organism-based, Canis lupus familiaris; conditions: in vivo
Rattus norvegicus [26] = test: Unbound dose normalized AUC in rat 2 mg/kg, po; type: ADME, organism-based; conditions: in vivo
Canis familiaris [27] = test: Unbound clearance in dog at 0.5 mg/kg, iv or 2 mg/kg, po; type: ADME, organism-based, Canis lupus familiaris; conditions: in vivo
[28] = Induction of phospholipidosis in human HepG2 cells; type: cell-based; conditions: read-out: A50
[29] = Unbound fraction in rhesus monkey at 0.5 mg/kg, iv or 2 mg/kg, po; type: ADME, organism-based, Macaca mulatta; conditions: in vivo
Rhesus monkey [30] = test: Unbound clearance in rhesus monkey at 0.5 mg/kg, iv or 2 mg/kg, po; type: ADME, organism-based, Macaca mulatta; conditions: in vivo
[31] = Stability in human liver microsomes assessed as parent compound remaining after 45 mins; type: ADME, microsome; conditions: read-out: Stability
Rhesus monkey [32] = test: Total dose normalized AUC in rhesus monkey at 2 mg/kg, po; type: ADME, organism-based, Macaca mulatta; conditions: in vivo
Rattus norvegicus [33] = test: Effect on nor-epinephrine level in rat brain at 10 mg/kg, po by microdialysis method; type: ADME, organism-based; conditions: in vivo
[34] = Plasma clearance in rhesus monkey at 0.5 mg/kg, iv or 2 mg/kg, po; type: ADME, organism-based, Macaca mulatta
[35] = Half life in rhesus monkey at 0.5 mg/kg, iv or 2 mg/kg, po; type: ADME, organism-based, Macaca mulatta; conditions: in vivo
[36] = Stability in human hepatocytes assessed as parent compound remaining up to 60 mins; type: ADME, cell-based, Hepatocyte; conditions: read-out: Stability
[37] = Volume of distribution in rhesus monkey at 0.5 mg/kg, iv or 2 mg/kg, po; type: ADME, organism-based, Macaca mulatta; conditions: in vivo
[38] = Stability in dog hepatocytes assessed as parent compound remaining up to 60 mins; type: ADME, cell-based, Canis lupus familiaris, Hepatocyte; conditions: read-out: Stability
[39] = Stability in rat hepatocytes assessed as parent compound remaining up to 60 mins; type: ADME, cell-based, Hepatocyte; conditions: read-out: Stability
[40] = Stability in rat liver microsomes assessed as parent compound remaining after 45 mins; type: ADME, microsome; conditions: read-out: Stability
Rhesus monkey [41] = test: Unbound dose normalized AUC in rhesus monkey at 2 mg/kg, po; type: ADME, organism-based, Macaca mulatta; conditions: in vivo
Rattus norvegicus [42] = test: Induction of nor-epinephrine efflux in medial prefrontal cortex of rat at 100 mg/kg, po measured 1 hr post dose by microdialysis method relative to control; type: ADME, organism-based; conditions: in vivo
[43] = Oral bioavailability in rhesus monkey at 2 mg/kg; type: ADME, organism-based, Macaca mulatta; conditions: in vivo
Rattus norvegicus [44] = test: In vivo agonist activity at beta3-AR in po dosed rat; type: functional, organism-based
[45] = Stability in dog liver microsomes assessed as parent compound remaining after 45 mins; type: ADME, Canis lupus familiaris, microsome; conditions: read-out: Stability
[46] = Stability in rhesus monkey hepatocytes assessed as parent compound remaining up to 60 mins; type: ADME, cell-based, Macaca mulatta, Hepatocyte; conditions: read-out: Stability
[47] = Stability in rhesus monkey liver microsomes assessed as parent compound remaining after 45 mins; type: ADME, Macaca mulatta, microsome; conditions: read-out: Stability

Sequence of Beta-1 adrenergic receptor (P08588 whole entry): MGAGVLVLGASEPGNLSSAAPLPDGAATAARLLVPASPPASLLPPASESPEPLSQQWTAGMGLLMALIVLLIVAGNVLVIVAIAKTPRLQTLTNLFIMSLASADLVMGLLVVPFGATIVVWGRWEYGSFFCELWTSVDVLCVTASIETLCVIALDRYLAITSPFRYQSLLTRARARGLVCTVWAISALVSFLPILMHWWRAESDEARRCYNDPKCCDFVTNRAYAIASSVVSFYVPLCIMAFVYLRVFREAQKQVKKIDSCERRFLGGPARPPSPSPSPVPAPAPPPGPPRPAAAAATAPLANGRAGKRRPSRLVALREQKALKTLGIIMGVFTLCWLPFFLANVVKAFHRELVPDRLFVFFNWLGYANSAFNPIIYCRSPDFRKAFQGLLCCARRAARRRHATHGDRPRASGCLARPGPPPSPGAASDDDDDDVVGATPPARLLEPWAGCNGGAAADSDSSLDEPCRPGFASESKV
Sequence of Sodium-dependent serotonin transporter (P31645 whole entry): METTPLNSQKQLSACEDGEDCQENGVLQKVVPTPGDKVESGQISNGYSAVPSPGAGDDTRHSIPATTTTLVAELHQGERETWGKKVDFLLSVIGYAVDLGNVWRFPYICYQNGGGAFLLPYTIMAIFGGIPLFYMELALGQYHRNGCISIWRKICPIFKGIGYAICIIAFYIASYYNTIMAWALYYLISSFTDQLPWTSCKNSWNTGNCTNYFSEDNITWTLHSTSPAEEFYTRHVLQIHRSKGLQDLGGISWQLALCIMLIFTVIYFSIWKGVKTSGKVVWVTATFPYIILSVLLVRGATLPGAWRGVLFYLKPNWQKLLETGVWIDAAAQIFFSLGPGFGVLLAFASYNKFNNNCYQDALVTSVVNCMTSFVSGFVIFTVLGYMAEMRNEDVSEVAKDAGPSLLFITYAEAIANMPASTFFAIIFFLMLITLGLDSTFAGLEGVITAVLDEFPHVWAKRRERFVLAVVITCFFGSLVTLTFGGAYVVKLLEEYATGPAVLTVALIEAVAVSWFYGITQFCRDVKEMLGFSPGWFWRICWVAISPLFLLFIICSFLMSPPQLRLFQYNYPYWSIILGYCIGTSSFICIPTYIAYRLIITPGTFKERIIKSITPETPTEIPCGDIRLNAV
Sequence of Sodium channel protein type 5 subunit alpha (Q14524 whole entry): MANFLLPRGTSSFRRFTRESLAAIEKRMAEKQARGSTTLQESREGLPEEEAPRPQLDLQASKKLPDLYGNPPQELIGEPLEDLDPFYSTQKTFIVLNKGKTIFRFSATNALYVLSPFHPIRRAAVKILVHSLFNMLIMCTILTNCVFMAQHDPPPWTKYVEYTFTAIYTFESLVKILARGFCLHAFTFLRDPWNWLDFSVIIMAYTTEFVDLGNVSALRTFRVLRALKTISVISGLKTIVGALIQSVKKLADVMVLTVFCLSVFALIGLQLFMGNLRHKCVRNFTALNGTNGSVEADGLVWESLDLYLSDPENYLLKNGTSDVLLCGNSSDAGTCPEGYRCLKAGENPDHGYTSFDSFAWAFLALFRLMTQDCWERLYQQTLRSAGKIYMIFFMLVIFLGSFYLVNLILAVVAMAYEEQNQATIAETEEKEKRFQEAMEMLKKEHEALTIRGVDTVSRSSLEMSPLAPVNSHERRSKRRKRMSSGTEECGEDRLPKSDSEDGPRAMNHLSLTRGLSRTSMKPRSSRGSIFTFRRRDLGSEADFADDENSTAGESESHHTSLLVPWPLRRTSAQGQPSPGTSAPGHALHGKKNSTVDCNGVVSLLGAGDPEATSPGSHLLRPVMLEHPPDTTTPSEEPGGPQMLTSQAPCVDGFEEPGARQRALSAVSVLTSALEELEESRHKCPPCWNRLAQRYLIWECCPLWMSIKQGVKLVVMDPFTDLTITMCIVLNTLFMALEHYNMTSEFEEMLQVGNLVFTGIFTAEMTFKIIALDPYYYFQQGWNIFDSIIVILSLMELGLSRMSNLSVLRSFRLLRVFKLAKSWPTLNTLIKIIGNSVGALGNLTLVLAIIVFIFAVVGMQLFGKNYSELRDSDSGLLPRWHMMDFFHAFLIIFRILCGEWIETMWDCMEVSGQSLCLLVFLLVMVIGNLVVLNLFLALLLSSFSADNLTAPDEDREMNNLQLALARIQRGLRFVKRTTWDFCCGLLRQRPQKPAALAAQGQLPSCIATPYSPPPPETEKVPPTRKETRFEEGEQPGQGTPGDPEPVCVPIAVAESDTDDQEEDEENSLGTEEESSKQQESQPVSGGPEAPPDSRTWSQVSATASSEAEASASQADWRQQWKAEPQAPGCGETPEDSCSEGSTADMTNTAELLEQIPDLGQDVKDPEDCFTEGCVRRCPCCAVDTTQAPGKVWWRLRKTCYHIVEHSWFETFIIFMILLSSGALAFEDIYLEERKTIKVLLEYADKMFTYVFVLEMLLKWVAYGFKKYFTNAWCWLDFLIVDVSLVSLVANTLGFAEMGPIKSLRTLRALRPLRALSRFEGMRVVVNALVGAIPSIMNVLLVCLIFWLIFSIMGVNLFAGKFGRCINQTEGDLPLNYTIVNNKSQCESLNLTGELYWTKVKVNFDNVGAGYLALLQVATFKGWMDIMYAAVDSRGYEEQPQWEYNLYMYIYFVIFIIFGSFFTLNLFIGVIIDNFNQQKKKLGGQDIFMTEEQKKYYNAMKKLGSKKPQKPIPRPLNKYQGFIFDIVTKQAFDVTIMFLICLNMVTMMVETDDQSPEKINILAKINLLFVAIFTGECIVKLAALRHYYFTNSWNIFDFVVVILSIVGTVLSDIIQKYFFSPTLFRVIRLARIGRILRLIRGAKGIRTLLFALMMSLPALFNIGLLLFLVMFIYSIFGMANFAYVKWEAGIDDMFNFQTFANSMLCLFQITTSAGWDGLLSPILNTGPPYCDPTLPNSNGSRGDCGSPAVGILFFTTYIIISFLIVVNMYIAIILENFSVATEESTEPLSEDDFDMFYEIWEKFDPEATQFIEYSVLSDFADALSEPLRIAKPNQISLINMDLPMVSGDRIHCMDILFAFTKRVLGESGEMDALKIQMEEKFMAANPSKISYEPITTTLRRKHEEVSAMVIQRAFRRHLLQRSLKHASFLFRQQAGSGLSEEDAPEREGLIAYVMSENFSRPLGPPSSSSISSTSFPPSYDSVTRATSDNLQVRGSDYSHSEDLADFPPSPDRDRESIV
Sequence of Beta-2 adrenergic receptor (P07550 whole entry): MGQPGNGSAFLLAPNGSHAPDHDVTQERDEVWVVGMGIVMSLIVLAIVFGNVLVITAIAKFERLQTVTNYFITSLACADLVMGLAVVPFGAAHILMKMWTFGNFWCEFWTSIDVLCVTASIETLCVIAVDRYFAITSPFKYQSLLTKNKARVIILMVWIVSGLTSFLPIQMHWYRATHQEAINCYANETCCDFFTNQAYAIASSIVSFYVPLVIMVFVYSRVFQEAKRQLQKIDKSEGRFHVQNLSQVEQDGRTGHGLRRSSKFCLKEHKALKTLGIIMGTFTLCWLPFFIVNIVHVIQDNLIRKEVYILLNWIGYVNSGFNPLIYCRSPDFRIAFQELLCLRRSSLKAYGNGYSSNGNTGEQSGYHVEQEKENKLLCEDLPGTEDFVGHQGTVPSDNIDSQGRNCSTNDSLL
Sequence of Sodium-dependent noradrenaline transporter (P23975 whole entry): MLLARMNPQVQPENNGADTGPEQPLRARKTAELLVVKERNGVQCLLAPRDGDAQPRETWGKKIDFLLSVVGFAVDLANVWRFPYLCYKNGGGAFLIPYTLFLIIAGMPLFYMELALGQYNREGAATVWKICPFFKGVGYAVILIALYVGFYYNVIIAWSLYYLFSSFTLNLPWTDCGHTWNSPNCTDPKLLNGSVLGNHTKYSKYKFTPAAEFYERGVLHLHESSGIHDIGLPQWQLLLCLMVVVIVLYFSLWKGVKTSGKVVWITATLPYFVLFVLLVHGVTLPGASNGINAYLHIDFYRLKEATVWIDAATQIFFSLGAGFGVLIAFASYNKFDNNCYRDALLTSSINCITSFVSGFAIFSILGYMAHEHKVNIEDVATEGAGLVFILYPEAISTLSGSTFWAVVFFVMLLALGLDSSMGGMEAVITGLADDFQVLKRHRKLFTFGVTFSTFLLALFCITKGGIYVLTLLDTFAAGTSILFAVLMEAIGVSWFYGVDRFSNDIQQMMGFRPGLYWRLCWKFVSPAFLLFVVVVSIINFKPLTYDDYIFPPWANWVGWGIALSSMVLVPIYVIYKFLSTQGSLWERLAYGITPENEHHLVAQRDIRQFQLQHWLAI

Compound: Cc1noc(-c2cccc(CN3CCN(C(=O)c4ccc(C[C@@H]5CC[C@H]([C@H](O)c6ccccc6)N5)cc4)CC3)n2)n1
- IC50 [1]: > 20 µM
- Emax [2]: 99%
- EC50 [3]: 0.251 µM
- IC50 [4]: 8.79 µM
- IC50 [5]: > 60 µM
- half-life [6]: 1.8 h
- EC50 [7]: 0.00032 µM
- Vd [8]: 19 L/kg
- IC50 [9]: > 20 µM
- clearance [10]: 181 mL/min/kg
- IC50 [11]: > 30 µM

Compound: CCn1nnc(CN2CCN(C(=O)c3ccc(C[C@@H]4CC[C@H]([C@H](O)c5ccccc5)N4)cc3)CC2)n1
- IC50 [1]: > 20 µM
- Emax [2]: 91%
- EC50 [3]: 1.52 µM
- IC50 [4]: > 10 µM
- IC50 [5]: > 60 µM
- EC50 [7]: 0.0051 µM
- IC50 [9]: > 20 µM
- IC50 [11]: > 30 µM

Compound: O=C(c1ccc(C[C@@H]2CC[C@H]([C@H](O)c3ccccc3)N2)cc1)N1CCN(Cc2ncn(CC(F)F)n2)CC1
- IC50 [1]: > 20 µM
- Emax [2]: 108%
- EC50 [3]: 0.026 µM
- IC50 [4]: > 10 µM
- half-life [12]: 7.3 h
- bioavailability [13]: < 1%
- clearance [14]: 111 mL/min/kg
- Vd [15]: 57 L/kg
- EC50 [7]: 0.0029 µM
- IC50 [9]: > 20 µM
- AUC/dose (Rattus norvegicus [16]): 0.29 µM·h/mg/kg
- IC50 [11]: > 30 µM

The next lines start with results.

- AUC/dose (Canis familiaris [17]): 0.29 µM·h/mg/kg
- half-life [18]: 8.5 h
- IC50 [1]: > 20 µM
- Emax [2]: 101%
- EC50 [3]: 0.827 µM
- IC50 [4]: > 10 µM
- fAUC/dose (Canis familiaris [19]): 0.19 µM·h/mg/kg
- half-life [12]: 2.6 h
- bioavailability [20]: 20%
- bioavailability [13]: 16%
- CL free (Rattus norvegicus [21]): 182 mL/min/kg
- clearance [22]: 22 mL/min/kg
- clearance [14]: 102 mL/min/kg
- Vd [15]: 21 L/kg
- EC50 [7]: 0.0015 µM
- IC50 [9]: > 20 µM
- Vd [23]: 13 L/kg
- fraction unbound [24]: 0.56
- fraction unbound [25]: 0.65
- fAUC/dose (Rattus norvegicus [26]): 0.03 µM·h/mg/kg
- CL free (Canis familiaris [27]): 34 mL/min/kg
- AUC/dose (Rattus norvegicus [16]): 0.05 µM·h/mg/kg
Compound: O=C(c1ccc(C[C@@H]2CC[C@H]([C@H](O)c3ccccc3)N2)cc1)N1CCN(Cc2nnn(CC(F)F)n2)CC1
- IC50 [11]: > 30 µM
- AC50 [28]: > 100 µM

- AUC/dose (Canis familiaris [17]): 1.9 µM·h/mg/kg
- half-life [18]: 6.9 h
- fraction unbound [29]: 0.44
- IC50 [1]: > 20 µM
- CL free (Rhesus monkey [30]): 43 mL/min/kg
- remaining at 0.75 h [31]: 42%
- Emax [2]: 98%
- AUC/dose (Rhesus monkey [32]): 0.09 µM·h/mg/kg
- EC50 [3]: 0.627 µM
- IC50 [4]: > 10 µM
- fAUC/dose (Canis familiaris [19]): 1.2 µM·h/mg/kg
- half-life [12]: 2.8 h
- bioavailability [20]: 100%
- clearance [34]: 19 mL/min/kg
- bioavailability [13]: 46%
- CL free (Rattus norvegicus [21]): 151 mL/min/kg
- clearance [22]: 22 mL/min/kg
- half-life [35]: 6.5 h
- remaining at 1 h [36]: 92%
- Vd [37]: 5.8 L/kg
- clearance [14]: 98 mL/min/kg
- Vd [15]: 17 L/kg
- remaining at 1 h [38]: 100%
- remaining at 1 h [39]: 73%
- remaining at 0.75 h [40]: 71%
- EC50 [7]: 0.0019 µM
- fAUC/dose (Rhesus monkey [41]): 0.04 µM·h/mg/kg
- IC50 [9]: > 20 µM
- fold change (FC) (Rattus norvegicus [42]): 2
- Vd [23]: 11 L/kg
- bioavailability [43]: 5.4%
- fraction unbound [24]: 0.65
- fraction unbound [25]: 0.63
- EC50 (Rattus norvegicus [44]): 4.5 µM
- remaining at 0.75 h [45]: 85%
- fAUC/dose (Rattus norvegicus [26]): 0.09 µM·h/mg/kg
- remaining at 1 h [46]: 50%
- CL free (Canis familiaris [27]): 35 mL/min/kg
- AUC/dose (Rattus norvegicus [16]): 0.14 µM·h/mg/kg
- remaining at 0.75 h [47]: 19%
Compound: O=C(c1ccc(C[C@@H]2CC[C@H]([C@H](O)c3ccccc3)N2)cc1)N1CCN(Cc2nnn(CC(F)(F)F)n2)CC1
- IC50 [5]: 29.9 µM
- Activity (Rattus norvegicus [33]): Non-Toxic
- IC50 [11]: > 30 µM
- AC50 [28]: 72 µM
